The subject of series [1] is Plasmodium falciparum. Briefly: Resistance index, ratio of IC50 for multidrug-resistant Plasmodium falciparum K1 to IC50 for Plasmodium falciparum W2. The format is functional.
Series [2] in a line: Drug metabolism assessed as ratio of sum of compound adduct peak area to clozapine adduct peak area by GSH trapping method. The format is physicochemical.
A short description of series [3]: Inhibition of beta haematin formation at 1000 uM after 5 to 6 hrs by pyridine-ferrichrome method. The format is physicochemical. In a few lines: (§1)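 Modified β-haematin inhibition assay. Compounds from DMSO stocks, 0–1000 µM final, in duplicate. NP-40 added (30.55 µM). Haematin suspension added to give 0.5 M acetate pH 4.8 and 100 µM haematin, then incubated 5–6 h at 37 °C. Free haeme detected with pyridine/H2O/acetone/0.2 M HEPES pH 7.4 reagent (final pyridine ~5% v/v) plus acetone, and absorbance read.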

Series [4] concerns Plasmodium falciparum. Briefly: Antiplasmodial activity against chloroquine-sensitive Plasmodium falciparum NF54 infected in human erythrocytes after 48 hrs by [3H]-hypoxanthine incorporation assay. Type of series: functional, organism-based. In a few lines: (§2)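 Modified [3H]-hypoxanthine incorporation assay against P. falciparum NF54 (sensitive) and K1 (multidrug-resistant). Values are means of ≥2 or ≥3 independent experiments. The resistance index is the K1 IC50 divided by the NF54 IC50.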

For series [5], the system named is Plasmodium falciparum. Briefly: Antiplasmodial activity against multidrug-resistant Plasmodium falciparum K1 infected in human erythrocytes after 48 hrs by [3H]-hypoxanthine incorporation assay. Type of series: functional, organism-based. The method in brief: as §2
Series [6] in a line: Inhibition of beta haematin formation after 5 to 6 hrs by pyridine-ferrichrome method. The format is physicochemical. In a few lines: as §1
The subject of series [7] is CHO. Kind of series: Cytotoxicity against CHO cells by MTT assay. The format is cell-based. The following applies: Cricetulus griseus. In a few lines:
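CHO cells, MTT assay. Stocks 20 mg/mL in DMSO, diluted in complete medium; undissolved samples tested as suspensions. Emetine served as reference (10-fold dilutions, 6 concentrations, lowest 0.001 µg/mL). IC50 derived from full dose–response curves by non-linear fitting.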

In series [8] the test system is Plasmodium berghei. Kind of series: Antimalarial activity against GFP-transfected Plasmodium berghei ANKA infected in mouse assessed as reduction in parasitemia at 50 mg/kg, po qd administered for 4 days measured on day 4 post last dose by flow cytometric analysis relative to control. The format is functional. On the set-up: scale not given: the % may be the effect or the level left.

Series [9] relates to Plasmodium berghei. Briefly: Antimalarial activity against GFP-transfected Plasmodium berghei ANKA infected in mouse assessed as mean survival days at 50 mg/kg, po qd administered for 4 days. Type of series: functional. In a few lines: (§3)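 Mice (n = 3) infected with GFP-transfected P. berghei ANKA. Compound given orally, dissolved in a vehicle containing ethanol and diluted 10× with water. Multi-dose arms were dosed once daily on four consecutive days (4, 24, 48, 72 h post-infection). Parasitaemia was measured by flow cytometry, detection limit 0.1%. Activity is % reduction relative to controls. Survival was followed for 30 days.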

The nature of series [10]: Selectivity index, ratio of IC50 for CHO cells to IC50 for chloroquine-sensitive Plasmodium falciparum NF54. The format is toxicity, cell-based. The following applies: hamster, read-out: Ratio IC50.
Series [11] is described as follows: Metabolic stability in human liver microsomes assessed as compound remaining at […] after 30 mins by HPLC-MS/MS analysis in presence of NADPH. The format is ADME. The conditions noted are these: read-out: Stability.
Series [12] in a line: Lipophilicity, log P of the compound. The format is physicochemical. The following applies: octanol/water.
The subject of series [13] is Plasmodium falciparum. Briefly: Resistance index, ratio of IC50 for multidrug-resistant Plasmodium falciparum K1 to IC50 for chloroquine-sensitive Plasmodium falciparum NF54. The format is functional. In a few lines: as §2
The nature of series [14]: Metabolic stability in BALB/c mouse liver microsomes assessed as compound remaining at […] after 30 mins by HPLC-MS/MS analysis in presence of NADPH. The format is ADME. The following applies: read-out: Stability.
For series [15], the system named is Plasmodium falciparum. Briefly: Antiplasmodial activity against Plasmodium falciparum W2 infected in human erythrocytes after 48 hrs by [3H]-hypoxanthine incorporation assay. The format is functional, organism-based.
Series [16] has as its system Plasmodium berghei. Kind of series: Antimalarial activity against GFP-transfected Plasmodium berghei ANKA infected in mouse assessed as reduction in parasitemia at 10 mg/kg, po qd administered for 4 days measured on day 4 post last dose by flow cytometric analysis relative to control. More on the design: scale not given: the % may be the effect or the level left. The format is functional.

Series [17] deals with Plasmodium berghei. Kind of series: Antimalarial activity against GFP-transfected Plasmodium berghei ANKA infected in mouse assessed as mean survival days at 10 mg/kg, po qd administered for 4 days. The format is functional. In a few lines:
as §3

Data on nine compounds can be found in ChEMBL document CHEMBL3603782, “Antimalarial benzoheterocyclic 4-aminoquinolines: Structure-activity relationship, in vivo evaluation, mechanistic and bioactivation studies” (Bioorg Med Chem, 2015).

The structures appear in SMILES notation.

Regarding `Clc1ccc2c(Nc3ccc4sc(NCCN5CCOCC5)nc4c3)ccnc2c1`, the “Ratio IC50” value in series [1] is on record as 0.63. Further, the Ratio in series [2] turned out to be 1.13.

For `O=[N+]([O-])c1ccc2oc(NCCc3ccccn3)nc2c1`, the “inhibition (INH)” value in [3] is on record as “Not Active”. The IC50 in series [4] and in series [5] was more than 20 µM each time.

For the compound `Clc1ccc2c(Nc3ccc4oc(NCCN5CCCCC5)nc4c3)ccnc2c1`, the concentration for half-maximal inhibition (IC50) in series [6] was found to be 89 µM; in series [7], 7.58 µM; in [4], 0.01 µM; in series [5], 0.024 µM. In series [8], the Activity was determined as 99.9%. Also, the MSD in series [9] was found to be 27 days. Also, the selectivity ratio in series [10] was 758. In addition, the results for the remaining at 0.5 h in series [11] and in [14] were 71% and 41%, respectively. This compound also gave a logP in series [12] of 4.11. Further, the “Ratio IC50” value in [13] is 2.4.

As for `Clc1ccc2oc(N3CCN(c4ccccc4)CC3)nc2c1`, the “inhibition (INH)” value in series [3] is “Not Active”. In addition, the IC50 in series [4] and in [5] was more than 20 µM throughout.

Take `CN1CCN(c2nc3cc([N+](=O)[O-])ccc3o2)CC1`: the “inhibition (INH)” value in series [3] is “Not Active”. Besides, the 50% inhibitory concentration (IC50) in series [4] and in series [5] was more than 20 µM in each case.

As to `Clc1ccc2c(Nc3ccc4sc(NCCN5CCCCC5)nc4c3)ccnc2c1`, in series [1], the “Ratio IC50” value turned out to be 0.54. For the same compound, the Ratio in [2] is recorded as 0.88.

On to `CCN(CC)Cc1cc(Nc2ccnc3cc(Cl)ccc23)ccc1O` [AMODIAQUINE], for which the IC50 was determined as 43.5 µM in series [6]; 147 µM in series [7]; 5 nM in [15]; 0.004 µM in series [4]; 0.008 µM in [5]. Moreover, the Activity is recorded as 99.9% in series [8] and 100% in series [16]. In addition, the MSD in series [9] and in [17] was more than 30 days each time. In [10], the selectivity ratio was 36800. The results for the “Ratio IC50” value in series [13] and in [1] were 2.5 and 1.6, respectively.

For the compound `O=[N+]([O-])c1ccc2oc(NCc3ccccn3)nc2c1`, the “inhibition (INH)” value in series [3] is listed as “Not Active”. The IC50 in series [4] and in series [5] was more than 20 µM each time.

Regarding `CN(C)CCCNc1nc2cc([N+](=O)[O-])ccc2o1`, the “inhibition (INH)” value in series [3] is listed as “Not Active”. Moreover, the IC50 in [4] was more than 20 µM; in [5], 11 µM.
